Test results taken from ChEMBL document CHEMBL3992529, “Total Syntheses and Biological Activities of Vinylamycin Analogues” (J Med Chem, 2017).
Converted amounts (≈) assume the structure as drawn. Structures can show the parent of a compound that is named as a salt. The source made the active and inactive calls. No cut-off for these calls is given here.

How the values were obtained:
K562 [1] = assay: Cytotoxicity against human K562 cells measured after 72 hrs by MTT assay; type: functional, cell-based; conditions: K562, 72 h
MCF7 [2] = assay: Cytotoxicity against human MCF7 cells incubated for 72 hrs under normoxic condition by MTT assay; type: functional, cell-based; conditions: MCF7, 72 h
How it was run: (§1)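 MCF-7 cells seeded at 2 × 10^4 cells/100 µL in duplicate and preincubated 24 h. Serial dilutions added, then 72 h at 20% O2 (normoxia) or 1% O2 (hypoxia, modular chamber). Viability by MTT under normoxia. Values are mean ± SD of three independent experiments.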

MCF7 [3] = assay: Cytotoxicity against human MCF7 cells incubated for 72 hrs under hypoxic condition by MTT assay; type: functional, cell-based; conditions: MCF7, 72 h; how it was run: as §1
[4] = Stability of the compound at -20 degreeC incubated for one month; type: physicochemical; conditions: 730.5 h
K562 [5] = assay: Potency index, ratio of vinylamycin IC50 to compound IC50 for human K562 cells; type: functional
MCF7 [6] = assay: Selectivity index, ratio of IC50 for human MCF7 cells under hypoxic condition to IC50 for human MCF7 cells under normoxic condition; type: functional
How it was run: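 Index computed as IC50(hypoxia)/IC50(normoxia) in MCF-7 cells, each from a 72 h MTT assay at 1% or 20% O2.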

Staphylococcus aureus = assay: Antibacterial activity against Staphylococcus aureus measured after 24 hrs by turbidimetric based microdilution method; type: functional
How it was run: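 S. aureus grown 18 h at 37 °C in MH broth, diluted 50-fold and regrown to OD600 0.8–1.0, then diluted ten-fold serially to about 1 × 10^4 CFU/mL. Compounds two-fold serially diluted, 64 to 0.0625 µg/mL. MIC read by visual turbidity after 24 h at 37 °C.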

[7] = Half life in Sprague-Dawley rat plasma at 1 mg/ml by HPLC analysis; type: ADME, cell-free
How it was run: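 SD rat plasma diluted to 50% in water, prewarmed to 37 °C. 40 µL of a 1 mg/mL ACN stock added per 1 mL plasma. Samples taken at 0–1440 min, proteins precipitated with ACN containing internal standard, centrifuged. Supernatant quantified by C18 HPLC using the internal standard method.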

[8] = Toxicity in wild-type zebrafish AB assessed as mortality at 0.8 ug/ml; parameters: species or system Danio rerio; conditions: in vivo
How it was run: (§2)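 Wild-type AB zebrafish were randomly allocated to wells, 30 fish per well, and exposed to the test agent at a range of concentrations.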

[9] = Toxicity in wild-type zebrafish AB assessed as mortality at 4 ug/ml; parameters: species or system Danio rerio; conditions: in vivo; how it was run: as §2
[10] = Toxicity in wild-type zebrafish AB assessed as mortality at 20 ug/ml; parameters: species or system Danio rerio; conditions: in vivo; how it was run: as §2
[11] = Toxicity in wild-type zebrafish AB assessed as mortality at 50 ug/ml; parameters: species or system Danio rerio; conditions: in vivo; how it was run: as §2
[12] = Toxicity in wild-type zebrafish AB assessed as mortality at 100 ug/ml; parameters: species or system Danio rerio; conditions: AB wild-type, in vivo; how it was run: as §2
K562 [13] = assay: Cytotoxicity against CM-Dil-labeled human K562 cells xenografted in wild-type zebrafish AB assessed as cell growth inhibition at 50 ug/ml measured after 2 days by fluorescence microscopic method relative to control; type: functional
How it was run: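 Wild-type AB zebrafish at 2 dpf yolk-injected with about 200 CM-DiI-labelled K562 cells, held at 35 °C to 3 dpf. Single waterborne dose in 0.1% DMSO aqueous solution, 30 fish per well. Then 2 days at 35 °C. 10 fish imaged by fluorescence microscopy and tumour-cell fluorescence intensity compared with vehicle control.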

[14] = Stability of the compound at -20 degreeC incubated for 3 days; type: physicochemical; conditions: 72 h
K562 [15] = assay: Induction of apoptosis in human K562 cells at 5 to 15 uM measured after 24 to 48 hrs by Annexin V-FITC/propidium iodide staining based flow cytometry; type: functional, cell-based
How it was run: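 K562 cells seeded at 1 × 10^5 per well and treated 24 h and 48 h. Cells washed in PBS, resuspended in binding buffer, stained in the dark with annexin V-FITC and PI for 15 min, then analysed by flow cytometry within 1 h. Values are mean ± SD of three independent experiments.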

SMILES	IC50 (K562 [1])	IC50 (MCF7 [2])	IC50 (MCF7 [3])	Stability [4]	Ratio IC50 (MCF7 [6])	also measured
C=C1/C=C/C(=O)N[C@@H](C)C(=O)N[C@H](C(C)C)C(=O)O[C@H]([C@@H](C)CCC)[C@@H](CCO)C(=O)N1	> 50 µM	> 20 µM	> 20 µM	–	–	–
C=C1/C=C/C(=O)NC(C)C(=O)NC(C(C)C)C(=O)O[C@@H]([C@H](C)CCCCCC)[C@H](CCOCc2ccccc2)C(=O)N1 (single isomer, unassigned)	3.06 µM	–	–	Stable	–	–
C=C1/C=C/C(=O)NCC(=O)N[C@@H](C(C)C)C(=O)O[C@@H]([C@H](C)CCCCCC)[C@H](CCO[Si](c2ccccc2)(c2ccccc2)C(C)(C)C)C(=O)N1	2.31 µM	3.49 µM	4.69 µM	Stable	1.34	Ratio IC50 (K562 [5]): 2
C=C1/C=C/C(=O)N[C@@H](C)C(=O)N[C@H](C(C)C)C(=O)O[C@@H]([C@H](C)CCCCCC)[C@H](CCO[Si](c2ccccc2)(c2ccccc2)C(C)(C)C)C(=O)N1	0.88 µM	3.75 µM	2.93 µM	Stable	0.78	–
C=C1/C=C/C(=O)N[C@@H](C)C(=O)N[C@H](C(C)C)C(=O)O[C@H]([C@H](C)CCCCCC)[C@@H](CCO[Si](c2ccccc2)(c2ccccc2)C(C)(C)C)C(=O)N1	1.78 µM	2.98 µM	2.69 µM	Stable	0.9	Ratio IC50 (K562 [5]): 3
C#CCCCC(=O)OCC[C@@H]1C(=O)NC(=C)/C=C/C(=O)N[C@H](C)C(=O)N[C@@H](C(C)C)C(=O)O[C@H]1[C@H](C)CCCCCC	8 µM	–	–	Stable	–	–
C=C1/C=C/C(=O)N[C@H](C)C(=O)N[C@@H](C(C)C)C(=O)O[C@@H]([C@H](C)CCCCCC)[C@H](CCOCc2ccc(OC)cc2)C(=O)N1	2.49 µM	–	–	Stable	–	–
CCCCCC[C@@H](C)[C@@H]1OC(=O)[C@H](C(C)C)NC(=O)[C@@H](C)NC(=O)/C=C/[C@H](CO)NC(=O)[C@H]1CCOCc1ccc(OC)cc1	21.4 µM	–	–	Stable	–	–
C=C1/C=C/C(=O)N[C@@H](C)C(=O)N[C@H](C(C)C)C(=O)O[C@@H]([C@H](C)CCCCCC)[C@H](CCOCc2ccc(OC)cc2)C(=O)N1	4.6 µM	10.1 µM	7.98 µM	Stable	0.79	–
C=C1/C=C/C(=O)N(C)CC(=O)N[C@@H](C(C)C)C(=O)O[C@@H]([C@H](C)CCCCCC)[C@H](CCO[Si](c2ccccc2)(c2ccccc2)C(C)(C)C)C(=O)N1	0.4 µM	–	–	Stable	–	MIC (Staphylococcus aureus): > 64 µg/mL; half-life at 1 mg/ml [7]: 20.1 h
C=C1/C=C/C(=O)N[C@H](C)C(=O)N[C@@H](C(C)C)C(=O)O[C@@H]([C@H](C)CCCCCC)[C@H](CCOC(=O)CC(c2ccccc2)(c2ccccc2)c2ccccc2)C(=O)N1	3.79 µM	–	–	Stable	–	–
Cc1ccc(NC(=O)c2ccc(CN3CCN(C)CC3)cc2)cc1Nc1nccc(-c2cccnc2)n1 [IMATINIB]	–	–	–	–	–	mortality at 0.8 ug/ml [8]: 0%; mortality at 4 ug/ml [9]: 0%; mortality at 20 ug/ml [10]: 0%; mortality at 50 ug/ml [11]: 0%; mortality at 100 ug/ml [12]: 100%; growth inhibition (GI) (K562 [13]): 71%
C=C1/C=C/C(=O)N[C@@H](C)C(=O)N[C@H](C(C)C)C(=O)O[C@H]([C@@H](C)CCCCCC)[C@@H](CCO)C(=O)N1	4.86 µM	12.3 µM	9.17 µM	–	0.74	MIC (Staphylococcus aureus): 8 µg/mL (≈ 16.2 µM); half-life at 1 mg/ml [7]: 0.54 h; Stability [14]: Unstable
C=C1/C=C/C(=O)N[C@H](C)C(=O)N[C@@H](C(C)C)C(=O)O[C@@H]([C@H](C)CCCCCC)[C@H](CCOC(=O)C23CC4CC(CC(C4)C2)C3)C(=O)N1	7.72 µM	–	–	Stable	–	–
CCCCCC[C@@H](C)[C@@H]1OC(=O)[C@H](C(C)C)NC(=O)[C@@H](C)NC(=O)/C=C/[C@H](CO)NC(=O)[C@H]1CCOCc1ccccc1	33.6 µM	–	–	Stable	–	–
Cc1ccc(NC(=O)c2ccc(CN3CCN(C)CC3)cc2)cc1Nc1nccc(-c2cccnc2)n1 [IMATINIB MESYLATE]	0.31 µM	–	–	–	–	–
O=C(O)c1cn(C2CC2)c2cc(N3CCNCC3)c(F)cc2c1=O [CIPROFLOXACIN]	–	–	–	–	–	MIC (Staphylococcus aureus): 0.5 µg/mL (≈ 1.51 µM)
C=C1/C=C/C(=O)N[C@H](C)C(=O)N[C@@H](C(C)C)C(=O)O[C@@H]([C@H](C)CCCCCC)[C@H](CCOC(=O)CP(=O)(OCC)OCC)C(=O)N1	7.9 µM	–	–	Stable	–	–
C=C1/C=C/C(=O)N[C@H](C)C(=O)N[C@@H](C(C)C)C(=O)O[C@@H]([C@H](C)CCCCCC)[C@H](CCOC(=O)OC(C)(C)C)C(=O)N1	5.43 µM	–	–	Stable	–	–
C=C1/C=C/C(=O)N(C)CC(=O)N[C@@H]([C@H](O)C(N)=O)C(=O)O[C@@H]([C@H](C)CCCCCCCCCCCC(C)C)[C@H](C)C(=O)N1	–	0.3 µM	0.08 µM	–	0.27	–
Nc1ccn([C@@H]2O[C@H](CO)[C@@H](O)C2(F)F)c(=O)n1 [GEMCITABINE]	–	0.57 µM	8.9 µM	–	15.6	–
C=C1/C=C/C(=O)N[C@H](C)C(=O)N[C@@H](C(C)C)C(=O)O[C@@H]([C@H](C)CCCCCC)[C@H](CCOC(=O)[C@H](Cc2ccccc2)NC(=O)OC(C)(C)C)C(=O)N1	5.95 µM	–	–	Stable	–	–
C#CCCCCCCCCC(=O)OCC[C@@H]1C(=O)NC(=C)/C=C/C(=O)N[C@H](C)C(=O)N[C@@H](C(C)C)C(=O)O[C@H]1[C@H](C)CCCCCC	4.41 µM	–	–	Stable	–	MIC (Staphylococcus aureus): > 64 µg/mL; Activity (K562 [15]): Active
C=C1/C=C/C(=O)N[C@H](C)C(=O)N[C@@H](C(C)C)C(=O)O[C@@H]([C@H](C)CCCCCC)[C@H](CCOC(=O)CCCCCCCCCCCCCCCCC)C(=O)N1	> 50 µM	–	–	Stable	–	–
C#CCCCCCCCCC(=O)OCC[C@@H]1C(=O)N[C@@H](CO)/C=C/C(=O)N[C@H](C)C(=O)N[C@@H](C(C)C)C(=O)O[C@H]1[C@H](C)CCCCCC	17.9 µM	–	–	Stable	–	–
C=C1/C=C/C(=O)N(C)CC(=O)N[C@@H]([C@H](O)C(=O)OC)C(=O)O[C@@H]([C@H](C)CCCCCCCCCCCC(C)C)[C@H](C)C(=O)N1	–	0.32 µM	0.12 µM	–	0.38	–
C=C1/C=C/C(=O)N[C@@H](C)C(=O)N[C@H](C(C)C)C(=O)OC([C@@H](C)CCC)[C@@H](CCOCc2ccc(OC)cc2)C(=O)N1 (single isomer, unassigned)	13.7 µM	–	–	Stable	–	–
C=C1/C=C/C(=O)N[C@@H](C)C(=O)N[C@H](C(C)C)C(=O)O[C@H]([C@@H](C)CCCCCC)[C@@H](CCO[Si](c2ccccc2)(c2ccccc2)C(C)(C)C)C(=O)N1	1.27 µM	5.11 µM	7.02 µM	Stable	1.37	Ratio IC50 (K562 [5]): 4
